{
  "source": "ChEMBL document CHEMBL4346701",
  "about": "“Synthesis and biological evaluation of tryptophan-derived rhodanine derivatives as PTP1B inhibitors and anti-bacterial agents” (Eur J Med Chem, 2019)",
  "key": {"[1]": {"target": "T1, Receptor-type tyrosine-protein phosphatase F (Homo sapiens, UniProt P10586)", "T1 sequence (P10586 whole entry, the tested form may be a part)": "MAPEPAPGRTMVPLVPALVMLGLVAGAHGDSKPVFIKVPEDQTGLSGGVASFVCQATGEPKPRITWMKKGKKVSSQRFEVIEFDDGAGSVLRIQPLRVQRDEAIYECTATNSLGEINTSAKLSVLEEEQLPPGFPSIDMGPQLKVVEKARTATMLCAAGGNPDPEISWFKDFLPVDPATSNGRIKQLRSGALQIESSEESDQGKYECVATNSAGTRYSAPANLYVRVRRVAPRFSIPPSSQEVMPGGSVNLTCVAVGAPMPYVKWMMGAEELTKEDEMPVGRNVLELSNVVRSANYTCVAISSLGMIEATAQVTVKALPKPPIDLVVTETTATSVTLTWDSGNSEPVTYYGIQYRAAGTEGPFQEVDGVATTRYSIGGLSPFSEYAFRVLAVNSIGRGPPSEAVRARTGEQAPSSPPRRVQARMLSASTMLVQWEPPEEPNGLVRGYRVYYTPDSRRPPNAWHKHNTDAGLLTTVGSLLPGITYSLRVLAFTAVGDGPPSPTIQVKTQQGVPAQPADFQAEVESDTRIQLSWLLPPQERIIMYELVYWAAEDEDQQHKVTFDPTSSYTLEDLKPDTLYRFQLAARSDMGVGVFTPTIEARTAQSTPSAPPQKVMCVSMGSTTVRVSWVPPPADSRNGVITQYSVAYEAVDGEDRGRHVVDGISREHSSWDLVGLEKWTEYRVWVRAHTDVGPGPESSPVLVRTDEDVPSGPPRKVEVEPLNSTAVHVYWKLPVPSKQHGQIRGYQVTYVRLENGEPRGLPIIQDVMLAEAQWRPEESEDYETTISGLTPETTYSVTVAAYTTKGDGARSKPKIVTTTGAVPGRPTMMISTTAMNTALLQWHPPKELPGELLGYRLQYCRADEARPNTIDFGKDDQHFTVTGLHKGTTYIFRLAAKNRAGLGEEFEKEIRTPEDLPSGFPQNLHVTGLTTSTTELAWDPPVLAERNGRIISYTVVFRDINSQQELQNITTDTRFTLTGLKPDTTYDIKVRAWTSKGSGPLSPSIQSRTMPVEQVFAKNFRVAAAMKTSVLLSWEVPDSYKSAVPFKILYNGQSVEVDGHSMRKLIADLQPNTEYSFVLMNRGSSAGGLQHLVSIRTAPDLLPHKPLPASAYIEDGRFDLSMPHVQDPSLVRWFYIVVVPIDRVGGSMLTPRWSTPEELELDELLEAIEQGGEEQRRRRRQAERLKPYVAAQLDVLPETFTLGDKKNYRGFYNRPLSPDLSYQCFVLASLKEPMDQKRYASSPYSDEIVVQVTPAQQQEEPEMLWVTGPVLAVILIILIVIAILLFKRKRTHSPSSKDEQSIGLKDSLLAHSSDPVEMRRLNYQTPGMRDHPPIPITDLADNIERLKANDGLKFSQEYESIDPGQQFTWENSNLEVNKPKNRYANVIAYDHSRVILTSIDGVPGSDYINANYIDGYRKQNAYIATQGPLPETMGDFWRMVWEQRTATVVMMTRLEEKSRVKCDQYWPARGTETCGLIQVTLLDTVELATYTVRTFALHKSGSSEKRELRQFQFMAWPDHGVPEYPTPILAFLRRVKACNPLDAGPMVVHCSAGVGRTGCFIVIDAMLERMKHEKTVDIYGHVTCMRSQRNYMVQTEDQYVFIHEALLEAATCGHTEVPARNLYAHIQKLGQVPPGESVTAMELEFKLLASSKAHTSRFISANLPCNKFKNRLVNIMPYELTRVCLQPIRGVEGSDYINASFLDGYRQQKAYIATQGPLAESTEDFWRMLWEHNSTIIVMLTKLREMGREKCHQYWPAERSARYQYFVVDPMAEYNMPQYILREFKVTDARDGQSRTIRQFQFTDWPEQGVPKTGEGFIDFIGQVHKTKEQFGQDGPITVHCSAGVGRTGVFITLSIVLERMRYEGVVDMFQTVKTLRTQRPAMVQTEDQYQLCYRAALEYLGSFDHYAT", "experiment": "Inhibition of human recombinant GST-tagged LAR (catalytic domain 1275 to 1613 residues) expressed in Escherichia coli BL21 (DE3) using pNPP as substrate at 20 ug/ml measured for 2 mins by colorimetric analysis", "method_in_brief": "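Single-concentration screen at 20 µg/mL in the pNPP phosphatase assay.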"}, "[2]": {"system": "Streptococcus mutans", "experiment": "Antibacterial activity against Streptococcus mutans KCTC3289 assessed as reduction in bacterial cell growth incubated for 24 hrs by ELISA", "format": "functional", "conditions": "KCTC3289, 24 h", "method_in_brief": "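MIC determined by serial dilution in 96-well microtiter plates. Strains used were E. coli 1924 and P. aeruginosa 2742 (Gram-negative), S. mutans 3289 (Gram-positive) and the fungus C. albicans 7535. Gatifloxacin, moxifloxacin, norfloxacin and oxacillin served as antibacterial reference agents, and fluconazole as the antifungal reference.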"}, "[3]": {"system": "Staphylococcus aureus", "experiment": "Antibacterial activity against Staphylococcus aureus KCTC503 assessed as reduction in bacterial cell growth incubated for 24 hrs by ELISA", "format": "functional", "conditions": "KCTC503, 24 h", "method_in_brief": "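MICs determined by serial dilution in 96-well microtiter plates. The strain panel included Gram-positive S. aureus strains and multidrug-resistant clinical isolates. Gatifloxacin, moxifloxacin, norfloxacin and oxacillin served as antibacterial positive controls.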"}, "[4]": {"target": "T2, M-phase inducer phosphatase 2 (Homo sapiens, UniProt P30305)", "T2 sequence (P30305 whole entry)": "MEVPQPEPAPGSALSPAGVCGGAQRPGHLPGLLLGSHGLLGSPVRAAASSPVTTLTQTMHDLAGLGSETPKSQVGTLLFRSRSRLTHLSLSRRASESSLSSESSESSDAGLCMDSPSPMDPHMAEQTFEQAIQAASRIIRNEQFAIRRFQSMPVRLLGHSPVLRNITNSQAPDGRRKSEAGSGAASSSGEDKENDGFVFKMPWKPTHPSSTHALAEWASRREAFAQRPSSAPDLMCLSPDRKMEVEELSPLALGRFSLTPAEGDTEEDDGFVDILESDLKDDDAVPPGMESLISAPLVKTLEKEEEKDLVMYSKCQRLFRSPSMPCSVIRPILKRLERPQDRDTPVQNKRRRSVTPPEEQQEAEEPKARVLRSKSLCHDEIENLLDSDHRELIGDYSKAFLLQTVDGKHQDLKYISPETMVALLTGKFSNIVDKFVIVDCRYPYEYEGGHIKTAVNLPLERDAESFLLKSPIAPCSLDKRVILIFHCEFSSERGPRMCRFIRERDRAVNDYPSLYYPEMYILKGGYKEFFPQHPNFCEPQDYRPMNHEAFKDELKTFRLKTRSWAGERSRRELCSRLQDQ", "experiment": "Inhibition of human recombinant GST-tagged CDC25B expressed in Escherichia coli BL21 (DE3) using pNPP as substrate measured for 2 mins by colorimetric analysis", "method_in_brief": "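pNPP hydrolysis assay. IC50 was derived by regression analysis and given as mean ± SD of three replications.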"}, "[5]": {"system": "Staphylococcus aureus", "experiment": "Potency index, ratio of MIC of gatifloxacin to MIC of compound for antibacterial activity against Staphylococcus aureus KCTC503 assessed as reduction in bacterial cell growth incubated for 24 hrs by ELISA", "format": "functional"}, "[6]": {"target": "T3, Tyrosine-protein phosphatase non-receptor type 1 (Homo sapiens, UniProt P18031)", "T3 sequence (P18031 whole entry)": "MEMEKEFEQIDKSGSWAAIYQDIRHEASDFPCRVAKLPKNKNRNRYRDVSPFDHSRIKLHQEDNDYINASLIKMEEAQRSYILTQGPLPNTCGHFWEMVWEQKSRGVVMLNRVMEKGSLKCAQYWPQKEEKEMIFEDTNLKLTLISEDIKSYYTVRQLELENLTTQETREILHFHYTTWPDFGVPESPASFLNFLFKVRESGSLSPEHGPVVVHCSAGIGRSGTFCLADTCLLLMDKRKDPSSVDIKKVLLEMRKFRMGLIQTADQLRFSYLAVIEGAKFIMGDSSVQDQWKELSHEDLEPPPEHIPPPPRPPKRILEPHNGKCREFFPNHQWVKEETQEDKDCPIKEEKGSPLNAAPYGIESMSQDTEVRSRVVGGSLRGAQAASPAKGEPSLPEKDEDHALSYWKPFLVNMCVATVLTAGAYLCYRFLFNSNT", "experiment": "Competitive inhibition of human recombinant GST-tagged PTP1B expressed in Escherichia coli BL21 (DE3) using pNPP as substrate assessed as inhibitor constant measured for 2 mins by colorimetric analysis"}, "[7]": {"target": "T4, Tyrosine-protein phosphatase non-receptor type 1 (Homo sapiens) (UniProt P18031)", "T4 sequence (whole entry)": "T3 sequence (P18031 whole entry)", "experiment": "Competitive inhibition of human recombinant GST-tagged PTP1B expressed in Escherichia coli BL21 (DE3) using pNPP as substrate assessed as increase in Km value measured for 2 mins by colorimetric analysis"}, "[8]": {"target": "T4, Tyrosine-protein phosphatase non-receptor type 1 (Homo sapiens)", "experiment": "Competitive inhibition of human recombinant GST-tagged PTP1B expressed in Escherichia coli BL21 (DE3) using pNPP as substrate assessed as unchanged Vmax value measured for 2 mins by colorimetric analysis"}, "[9]": {"target": "T4, Tyrosine-protein phosphatase non-receptor type 1 (Homo sapiens)", "experiment": "Potency index, ratio of IC50 of oleanolic acid to IC50 of compound inhibition of human recombinant GST-tagged PTP1B expressed in Escherichia coli BL21 (DE3) using pNPP as substrate measured for 2 mins by colorimetric analysis"}, "[10]": {"target": "T1, Receptor-type tyrosine-protein phosphatase F", "experiment": "Inhibition of human recombinant GST-tagged LAR (catalytic domain 1275 to 1613 residues) expressed in Escherichia coli BL21 (DE3) using pNPP as substrate measured for 2 mins by colorimetric analysis"}, "[11]": {"target": "T4, Tyrosine-protein phosphatase non-receptor type 1 (Homo sapiens)", "experiment": "Inhibition of human recombinant GST-tagged PTP1B expressed in Escherichia coli BL21 (DE3) using pNPP as substrate incubated for 4 to 16 mins and measured for 2 mins by colorimetric analysis", "conditions": "TDE = time-dependent effect", "method_in_brief": "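pNPP used as the phosphatase substrate, with the enzyme assay following earlier published work. IC50 obtained by regression analysis and reported as mean ± SD of three replications.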"}},
  "note": "Calls of active or inactive are those of the source. No cut-off for these calls is given here.",
  "data": [
    {"compound": "O=C(O)C(Cc1c[nH]c2ccccc12)N1C(=O)/C(=C/c2ccc3cc(OCc4ccc(Cl)cc4Cl)ccc3c2)SC1=S", "note": "(stereo not drawn)", "values": [
      {"measurement": "inhibition", "setting": "[1]", "result": "inactive"},
      {"measurement": "MIC", "setting": "[2]", "result": 4, "unit": "µg/mL"},
      {"measurement": "MIC", "setting": "[3]", "result": 4, "unit": "µg/mL"},
      {"measurement": "IC50", "setting": "[4]", "result": 0.49, "unit": "µM"}
    ]},
    {"compound": "Cc1ccc(COc2ccc3cc(/C=C4\\SC(=S)N(C(Cc5c[nH]c6ccccc56)C(=O)O)C4=O)ccc3c2)cc1", "note": "(stereo not drawn)", "values": [
      {"measurement": "inhibition", "setting": "[1]", "result": "inactive"},
      {"measurement": "MIC", "setting": "[2]", "result": 2, "unit": "µg/mL"},
      {"measurement": "MIC", "setting": "[3]", "result": 2, "unit": "µg/mL"},
      {"measurement": "IC50", "setting": "[4]", "result": 0.83, "unit": "µM"},
      {"measurement": "Ratio", "setting": "[5]", "result": 2}
    ]},
    {"compound": "O=C(O)C(Cc1c[nH]c2ccccc12)N1C(=O)/C(=C/c2ccc3cc(OCc4ccc(Br)cc4)ccc3c2)SC1=S", "note": "(stereo not drawn)", "values": [
      {"measurement": "MIC", "setting": "[2]", "result": 8, "unit": "µg/mL"},
      {"measurement": "Ki", "setting": "[6]", "result": 0.07, "unit": "µM"},
      {"measurement": "MIC", "setting": "[3]", "result": 4, "unit": "µg/mL"},
      {"measurement": "inhibition", "setting": "[7]", "result": "Active"},
      {"measurement": "IC50", "setting": "[4]", "result": 0.32, "unit": "µM"},
      {"measurement": "inhibition", "setting": "[8]", "result": "Active"},
      {"measurement": "Ratio IC50", "setting": "[9]", "result": 8},
      {"measurement": "IC50", "setting": "[10]", "result": 29.1, "unit": "µM"},
      {"measurement": "inhibition", "setting": "[11]", "result": "Tde"}
    ]}
  ]
}
